Values after ≈ are worked out from the molar mass of the structure shown. Active and inactive are the calls of the source. The rule behind the calls is not given here.
Assays:
Aspergillus fumigatus [1] = assay: Antimicrobial activity against Aspergillus fumigatus at 1.25 ug/mL by agar diffusion method; type: functional; conditions: read-out: IZ
Aspergillus fumigatus [2] = assay: Antimicrobial activity against Aspergillus fumigatus at 5 ug/mL by agar diffusion method; type: functional; conditions: read-out: IZ
Staphylococcus aureus [3] = assay: Antimicrobial activity against Staphylococcus aureus at 2.5 ug/mL by agar diffusion method; type: functional; conditions: read-out: IZ
Pseudomonas aeruginosa [4] = assay: Antimicrobial activity against Pseudomonas aeruginosa at 2.5 ug/mL by agar diffusion method; type: functional; conditions: read-out: IZ
Penicillium italicum [5] = assay: Antimicrobial activity against Penicillium italicum at 2.5 ug/mL by agar diffusion method; type: functional; conditions: read-out: IZ
Escherichia coli [6] = assay: Antimicrobial activity against Escherichia coli at 2.5 ug/mL by agar diffusion method; type: functional; conditions: read-out: IZ
Bacillus subtilis [7] = assay: Antimicrobial activity against Bacillus subtilis at 2.5 ug/mL by agar diffusion method; type: functional; conditions: read-out: IZ
Staphylococcus aureus [8] = assay: Antimicrobial activity against Staphylococcus aureus at 1.25 ug/mL by agar diffusion method; type: functional; conditions: read-out: IZ
[9] = test system: Radical scavenging activity; assay: Antioxidant activity assessed as DPPH free radical scavenging activity by measuring reduction in DPPH absorbance by ELISA relative to untreated control; type: functional; design: concentration or dose not given beside the values
In short: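 Test compounds dissolved in DMSO, ascorbic acid standard in water, both serially diluted. 10 µl sample added to 90 µl of 100 µM DPPH in methanol and kept in the dark at 37 °C for 30 min. Absorbance read at 515 nm. Blank is DMSO plus DPPH. % reduction = (A_B − A_A)/A_B × 100. Run in triplicate.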

Bacillus subtilis [10] = assay: Antimicrobial activity against Bacillus subtilis at 1.25 ug/mL by agar diffusion method; type: functional; conditions: read-out: IZ
Escherichia coli [11] = assay: Antimicrobial activity against Escherichia coli at 5 ug/mL by agar diffusion method; type: functional; conditions: read-out: IZ
[12] = test system: Syncephalastrum racemosum; assay: Antimicrobial activity against Syncephalastrum racemosum at 2.5 ug/mL by agar diffusion method; type: functional; conditions: read-out: IZ
Hepatitis C virus = assay: Antiviral activity against HCV by cell based replicon assay; type: functional, Hepacivirus hominis
In short: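 HCV replicon cells plated at 1×10^4 per well. Next day incubated at 37 °C with serially diluted compound in DMEM with 2% FBS and 0.5% DMSO. HCV RNA copy number measured by quantitative RT-PCR on total cellular RNA. Each point is the average of five replicates. Cytotoxicity measured by MTS in parallel.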

Pseudomonas aeruginosa [13] = assay: Antimicrobial activity against Pseudomonas aeruginosa at 1.25 ug/mL by agar diffusion method; type: functional; conditions: read-out: IZ
Pseudomonas aeruginosa [14] = assay: Antimicrobial activity against Pseudomonas aeruginosa at 5 ug/mL by agar diffusion method; type: functional; conditions: read-out: IZ
MC-38 = assay: Antitumor activity against mouse Colon 38 cells implanted in iv dosed C57BL/6 mouse administered as single dose; type: functional, organism-based
In short: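 Female C57BL/6 mice, 6 weeks old, given about 30 mg Colon 38 tumor tissue s.c. in the flank. Randomized into groups of n = 5 when tumors reached about 300 mm3 (day 1). Compound in 5% glucose given as a single iv tail-vein dose on day 1; controls received 5% glucose. Tumor volume = (length × width²)/2 and body weight tracked.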

[15] = Antioxidant activity assessed as inhibition of peroxynitrite-mediated 3-nitrotyrosine formation by HPLC; type: functional
In short: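 Tyrosine and peroxynitrite, each 100 µM, reacted with compound at 0–300 µM in 100 mM phosphate buffer pH 7.4 at 37 °C for 15 min. Peroxynitrite made from acidified H2O2 plus KNO2, quenched with NaOH, and kept on ice no longer than 30 min before use.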

[16] = biological target: T1, DNA topoisomerase 1 (Homo sapiens) (UniProt P11387); assay: Inhibition of topoisomerase 1 relative to etoposide
T1 sequence (whole entry): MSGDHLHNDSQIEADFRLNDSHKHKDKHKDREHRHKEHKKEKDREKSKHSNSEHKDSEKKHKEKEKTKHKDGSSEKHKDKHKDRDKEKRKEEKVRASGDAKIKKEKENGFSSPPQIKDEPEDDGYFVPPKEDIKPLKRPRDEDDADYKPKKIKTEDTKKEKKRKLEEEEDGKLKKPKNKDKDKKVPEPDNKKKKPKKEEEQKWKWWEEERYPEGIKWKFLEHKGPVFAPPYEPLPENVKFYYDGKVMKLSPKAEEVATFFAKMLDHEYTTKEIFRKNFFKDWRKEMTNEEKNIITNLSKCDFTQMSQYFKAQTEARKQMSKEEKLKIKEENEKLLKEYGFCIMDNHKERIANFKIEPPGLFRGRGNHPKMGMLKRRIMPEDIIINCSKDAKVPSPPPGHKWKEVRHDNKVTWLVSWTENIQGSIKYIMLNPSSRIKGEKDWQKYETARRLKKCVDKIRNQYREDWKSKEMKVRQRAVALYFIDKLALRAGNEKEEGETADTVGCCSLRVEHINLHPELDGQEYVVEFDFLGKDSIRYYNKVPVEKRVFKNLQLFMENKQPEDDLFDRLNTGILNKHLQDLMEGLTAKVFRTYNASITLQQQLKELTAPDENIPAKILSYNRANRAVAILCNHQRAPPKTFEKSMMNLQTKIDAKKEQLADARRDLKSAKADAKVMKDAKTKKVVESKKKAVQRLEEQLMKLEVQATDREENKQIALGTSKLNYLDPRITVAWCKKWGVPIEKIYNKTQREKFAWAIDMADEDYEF

Staphylococcus aureus [17] = assay: Antimicrobial activity against Staphylococcus aureus at 5 ug/mL by agar diffusion method; type: functional; conditions: read-out: IZ
Bacillus subtilis [18] = assay: Antimicrobial activity against Bacillus subtilis at 5 ug/mL by agar diffusion method; type: functional; conditions: read-out: IZ
Penicillium italicum [19] = assay: Antimicrobial activity against Penicillium italicum at 5 ug/mL by agar diffusion method; type: functional; conditions: read-out: IZ
Measles morbillivirus = assay: Antiviral activity against Measles virus infected in intracranially dosed hamster assessed as inhibition of subacute sclerosing panencephalitis; type: functional
In short: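 Hamsters under ether anesthesia injected intracranially, into the subarachnoid space at 2 mm depth, at 5, 10 and 20 mg/kg/day for 10 days. Four animals per group sacrificed on days 1–20. Brains homogenized in PBS and centrifuged, supernatant deproteinized with ethanol, then MIC in brain tissue determined by HPLC and bioassay.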

Candida albicans [20] = assay: Antimicrobial activity against Candida albicans at 5 ug/mL by agar diffusion method; type: functional; conditions: read-out: IZ
[21] = biological target: DNA topoisomerase 2-alpha (Mus musculus) (UniProt Q01320); assay: Inhibition of topoisomerase 2 from mouse P388 cells assessed as relaxation of pBR322 DNA by agarose gel electrophoresis relative to etoposide; type: cell-based
In short: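 Topoisomerase II purified from P388 cells. One unit relaxes 0.125 µg supercoiled pBR322 DNA, incubated with or without inhibitor at 30 °C for 1 h in 50 mM Tris-HCl pH 8.0, 100 mM KCl, 10 mM MgCl2, 0.5 mM DTT, 1 mM ATP and 30 µg/ml BSA. Products run on 0.7% agarose in TBE, stained with ethidium bromide and imaged under UV.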

Escherichia coli [22] = assay: Antimicrobial activity against Escherichia coli at 1.25 ug/mL by agar diffusion method; type: functional; conditions: read-out: IZ
[23] = test system: Syncephalastrum racemosum; assay: Antimicrobial activity against Syncephalastrum racemosum at 1.25 ug/mL by agar diffusion method; type: functional; conditions: read-out: IZ
Aspergillus fumigatus [24] = assay: Antimicrobial activity against Aspergillus fumigatus at 2.5 ug/mL by agar diffusion method; type: functional; conditions: read-out: IZ
Candida albicans [25] = assay: Antimicrobial activity against Candida albicans at 2.5 ug/mL by agar diffusion method; type: functional; conditions: read-out: IZ
[26] = test system: Syncephalastrum racemosum; assay: Antimicrobial activity against Syncephalastrum racemosum at 5 ug/mL by agar diffusion method; type: functional; conditions: read-out: IZ
Penicillium italicum [27] = assay: Antimicrobial activity against Penicillium italicum at 1.25 ug/mL by agar diffusion method; type: functional; conditions: read-out: IZ
Candida albicans [28] = assay: Antimicrobial activity against Candida albicans at 1.25 ug/mL by agar diffusion method; type: functional; conditions: read-out: IZ

Chain of DNA topoisomerase 2-alpha (Mus musculus) (Q01320 whole entry): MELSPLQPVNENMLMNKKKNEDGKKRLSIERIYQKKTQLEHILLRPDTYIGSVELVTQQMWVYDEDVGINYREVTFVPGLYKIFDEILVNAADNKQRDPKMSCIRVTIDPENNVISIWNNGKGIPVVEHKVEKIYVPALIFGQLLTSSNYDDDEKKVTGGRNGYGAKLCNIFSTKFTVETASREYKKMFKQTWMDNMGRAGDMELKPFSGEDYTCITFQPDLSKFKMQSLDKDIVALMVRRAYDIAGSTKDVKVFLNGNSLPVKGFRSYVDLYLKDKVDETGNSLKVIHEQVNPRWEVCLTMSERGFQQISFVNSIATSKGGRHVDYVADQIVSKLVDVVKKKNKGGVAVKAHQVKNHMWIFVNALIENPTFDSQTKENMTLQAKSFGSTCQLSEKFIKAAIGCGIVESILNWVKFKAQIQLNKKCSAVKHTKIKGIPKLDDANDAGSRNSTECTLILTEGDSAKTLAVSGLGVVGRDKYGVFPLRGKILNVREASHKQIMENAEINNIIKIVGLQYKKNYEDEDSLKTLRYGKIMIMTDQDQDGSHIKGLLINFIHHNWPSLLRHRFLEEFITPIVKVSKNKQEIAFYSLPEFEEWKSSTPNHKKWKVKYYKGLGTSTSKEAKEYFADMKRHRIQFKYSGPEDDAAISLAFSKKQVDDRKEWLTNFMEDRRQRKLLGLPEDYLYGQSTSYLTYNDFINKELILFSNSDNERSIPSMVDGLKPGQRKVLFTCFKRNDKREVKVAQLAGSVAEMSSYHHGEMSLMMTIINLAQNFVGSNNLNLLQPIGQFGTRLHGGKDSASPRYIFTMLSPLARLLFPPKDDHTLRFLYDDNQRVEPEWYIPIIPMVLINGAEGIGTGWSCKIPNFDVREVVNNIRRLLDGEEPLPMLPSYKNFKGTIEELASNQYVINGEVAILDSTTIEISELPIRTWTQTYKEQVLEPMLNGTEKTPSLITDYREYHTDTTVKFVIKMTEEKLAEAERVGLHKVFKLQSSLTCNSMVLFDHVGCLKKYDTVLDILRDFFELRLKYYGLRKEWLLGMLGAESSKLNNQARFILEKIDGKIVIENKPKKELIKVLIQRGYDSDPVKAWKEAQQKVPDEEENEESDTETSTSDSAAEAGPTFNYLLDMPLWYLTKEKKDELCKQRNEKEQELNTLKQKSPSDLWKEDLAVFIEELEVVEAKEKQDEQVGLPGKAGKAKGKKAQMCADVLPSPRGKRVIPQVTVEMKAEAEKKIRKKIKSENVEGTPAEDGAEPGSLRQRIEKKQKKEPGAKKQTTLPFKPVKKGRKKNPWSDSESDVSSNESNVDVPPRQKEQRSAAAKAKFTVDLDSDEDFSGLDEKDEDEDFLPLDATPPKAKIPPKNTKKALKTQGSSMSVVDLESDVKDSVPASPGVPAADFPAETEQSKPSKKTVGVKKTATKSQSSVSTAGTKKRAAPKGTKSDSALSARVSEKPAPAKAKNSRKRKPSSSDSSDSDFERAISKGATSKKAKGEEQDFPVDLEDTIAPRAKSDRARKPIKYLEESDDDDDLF

In the case of O=C1/C(=N/Nc2ccc([N+](=O)[O-])cc2)CCCc2ccccc21, the zone of inhibition at 1.25 µg/mL (Aspergillus fumigatus [1]) is reported as 5 mm, the zone of inhibition at 5 µg/mL (Aspergillus fumigatus [2]) is reported as 18 mm and the zone of inhibition at 2.5 µg/mL (Staphylococcus aureus [3]) is reported as 3 mm. It also gave a zone of inhibition at 2.5 µg/mL (Pseudomonas aeruginosa [4]) of 0 mm, a zone of inhibition at 2.5 µg/mL (Penicillium italicum [5]) of 0 mm and a zone of inhibition at 2.5 µg/mL (Escherichia coli [6]) of 0 mm. It also gave a zone of inhibition at 2.5 µg/mL (Bacillus subtilis [7]) of 8 mm, a zone of inhibition at 1.25 µg/mL (Staphylococcus aureus [8]) of 0 mm and an Activity [9] of 82%. The zone of inhibition at 1.25 µg/mL (Bacillus subtilis [10]) was 3 mm, the zone of inhibition at 5 µg/mL (Escherichia coli [11]) was 8 mm and the zone of inhibition at 2.5 µg/mL [12] was 9 mm. It also gave an MIC (Hepatitis C virus) of 1.03 µg/mL (≈ 3.34 µM), a zone of inhibition at 1.25 µg/mL (Pseudomonas aeruginosa [13]) of 0 mm and a zone of inhibition at 5 µg/mL (Pseudomonas aeruginosa [14]) of 0 mm. The Activity (MC-38) was “Active”, the IC50 [15] was 5.13 µM and the Ratio [16] was 4.4. The zone of inhibition at 5 µg/mL (Staphylococcus aureus [17]) was 9 mm, the zone of inhibition at 5 µg/mL (Bacillus subtilis [18]) was 14 mm and the zone of inhibition at 5 µg/mL (Penicillium italicum [19]) was 0 mm. The MIC (Measles morbillivirus) was 6.08 µg/mL (≈ 19.7 µM), the zone of inhibition at 5 µg/mL (Candida albicans [20]) was 12 mm and the Ratio [21] was 4.6. For the same compound, the zone of inhibition at 1.25 µg/mL (Escherichia coli [22]) was 0 mm, the zone of inhibition at 1.25 µg/mL [23] was 4 mm and the zone of inhibition at 2.5 µg/mL (Aspergillus fumigatus [24]) was 8 mm. For the same compound, the zone of inhibition at 2.5 µg/mL (Candida albicans [25]) was 6 mm, the zone of inhibition at 5 µg/mL [26] was 16 mm and the zone of inhibition at 1.25 µg/mL (Penicillium italicum [27]) was 0 mm. The zone of inhibition at 1.25 µg/mL (Candida albicans [28]) was 0 mm.
